Assay results pooled from the literature.
Each line is one published result; the experiments were not run side by side.
Target: 3-phosphoinositide-dependent protein kinase 1 (PDPK1, Homo sapiens, UniProt O15530)
Sequence (O15530 1-556, as in one of the studies): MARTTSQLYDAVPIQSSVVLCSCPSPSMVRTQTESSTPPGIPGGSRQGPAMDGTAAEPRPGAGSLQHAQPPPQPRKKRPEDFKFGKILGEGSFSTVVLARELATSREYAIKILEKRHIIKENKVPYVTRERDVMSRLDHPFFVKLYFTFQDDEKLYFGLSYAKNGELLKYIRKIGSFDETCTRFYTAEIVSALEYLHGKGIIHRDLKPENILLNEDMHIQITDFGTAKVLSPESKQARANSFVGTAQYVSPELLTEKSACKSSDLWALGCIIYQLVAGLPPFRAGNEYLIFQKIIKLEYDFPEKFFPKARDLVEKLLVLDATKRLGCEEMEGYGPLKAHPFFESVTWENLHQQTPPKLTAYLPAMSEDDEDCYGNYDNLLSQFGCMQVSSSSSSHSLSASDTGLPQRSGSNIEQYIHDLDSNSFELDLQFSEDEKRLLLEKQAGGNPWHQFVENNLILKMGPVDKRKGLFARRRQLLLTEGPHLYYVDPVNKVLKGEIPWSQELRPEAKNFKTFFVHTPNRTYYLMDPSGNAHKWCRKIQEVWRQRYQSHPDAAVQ

O=c1[nH]c2ccccc2n1C1CCN(Cc2ccc(-c3[nH]c4cc5ncnc5cc4nc3-c3ccccc3)cc2)CC1 — remaining signal (cell-free assay; 0.5 µM): 107%
Cn1cncc1[C@@](O)(COc1ccc(C#N)cc1-c1ccc(OC(F)(F)F)cc1)c1ccc(C#N)cc1 — remaining binding (cell-free assay, competition with immobilised ligand; 1 µM): 96%
COc1ncccc1-c1cnn2ccc(N3CCN(C(=O)OC(C)C)CC3)nc12 — remaining binding (binding, competition with immobilised ligand; 1 µM): 82%
Cn1cc(-c2cc(F)cc(N3CCn4c(cc5c4CCCC5)C3=O)c2CO)cc(Nc2ccc(N3CCN(C4COC4)CC3)cn2)c1=O — inhibition (enzyme activity, inhibitor; 0.1 µM): 1%
CC(C)(C)c1cc(C=C(C#N)C#N)cc(Br)c1O — remaining activity (enzyme activity, inhibitor; 0.5 µM): 102%
C#Cc1n[nH]c2c(-c3cn([C@@H](C)c4ccccc4)c(=O)[nH]c3=O)cc(F)cc12 — inhibition (enzyme activity, inhibitor; 0.1 µM): 4%
Cc1nn(C)cc1-c1nc2c(N3CCN(Cc4ccc(Cl)cc4)CC3)c(Cl)cnc2[nH]1 — remaining binding (binding, competition with immobilised ligand; 1 µM): 100%
C#Cc1n[nH]c2c(-c3cn([C@@H](C)c4ccccn4)c(=O)[nH]c3=O)cc(F)cc12 — inhibition (enzyme activity, inhibitor; 0.1 µM): 4.7%
Nc1ncc(-c2nc(N3CCOCC3)nc(N3CCOCC3)n2)c(C(F)F)n1 — remaining binding (binding, competition with immobilised ligand; 10 µM): 83%
